Experimental data as given in ChEMBL document CHEMBL4000163, “Pyrazole derived ultra-short antimicrobial peptidomimetics with potent anti-biofilm activity” (Eur J Med Chem, 2017).
Values after ≈ are worked out from the molar mass of the structure shown. Active and inactive are the calls of the source. The rule behind the calls is not given here.

How the values were obtained:
Staphylococcus aureus [1] = test: Antimicrobial activity against Staphylococcus aureus KCTC 1621 in presence of NaCl; type: functional
Method in brief: (§1)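 MIC by microdilution with 2 × 10⁶ CFU/ml S. aureus KCTC 1621 in LB medium supplemented with physiological salt: 150 mM NaCl, 1 mM MgCl₂ or 2.5 mM CaCl₂; growth inhibition endpoint as in the standard MIC assay.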

Staphylococcus aureus [2] = test: Antimicrobial activity against Staphylococcus aureus KCTC 1621 assessed as cell membrane damage at 2 times MIC after 1 hr by transmission electron microscopy; type: functional
Method in brief: (§2)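 Bacteria at 2×10^7 CFU/mL in LB, washed three times in PBS. Peptide in PBS was added to a final 2 × MIC and incubated 1 h at 37 °C. Pelleted cells were resuspended in PBS, applied to glow-discharged carbon-film grids, negatively stained with 1% uranyl acetate for 1 min, and imaged by TEM at 120 kV.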

Staphylococcus aureus [3] = test: Antibacterial activity against methicillin resistant Staphylococcus aureus CCARM 3095 after 18 to 20 hrs by broth microdilution assay; type: functional; details: read-out: MIC100
Method in brief: (§3)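 Broth microdilution in 1% peptone: bacteria at 2 × 10⁶ CFU/mL mixed 1:1 with serial 2-fold peptide dilutions, 18-20 h at 37 °C; growth read as absorbance at 600 nm. MIC taken as lowest concentration giving 100% growth inhibition.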

RAW264.7 [4] = test: Antiinflammatory activity in mouse RAW264.7 cells assessed as inhibition of LPS-induced iNOS mRNA expression at 16 ug/mL after 6 hrs by RT-PCR method; type: functional, cell-based
Method in brief: (§4)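 RAW264.7 cells plated at 5×10^5 cells/well and cultured overnight. They were stimulated with 20 ng/mL LPS, with or without peptide, in DMEM with 10% bovine serum, for 3 h (TNF-α) or 6 h (iNOS). Total RNA was reverse-transcribed with oligo(dT)15 primers and amplified for 30 cycles (annealing 55 °C). mRNA was analysed by PCR.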

Staphylococcus aureus [5] = test: Antimicrobial activity against Staphylococcus aureus KCTC 1621 in presence of MgCl2; type: functional; method in brief: as §1
Staphylococcus aureus [6] = test: Induction of cytoplasmic membrane depolarization in Staphylococcus aureus KCTC 1621 assessed as loss of membrane potential after 1 hr by DiSC3(5) dye based fluorescence assay; type: functional
Staphylococcus aureus [7] = test: Antimicrobial activity against Staphylococcus aureus KCTC 1621 using 4 hrs trypsin incubated compound measured after overnight incubation by radial diffusion assay; type: functional
Method in brief: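 Radial diffusion: mid-log cells (2×10^6 CFU/ml in LB) in 0.7% agarose. Peptide stock (10 mg/mL) added to trypsin in PBS (0.2 µg/mL), 4 h at 37 °C, stopped by liquid-nitrogen freezing; 10 µL on paper discs on the plates, overnight at 37 °C. Clearance-zone diameters measured.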

Escherichia coli [8] = test: Antimicrobial activity against Escherichia coli KCTC 1682 in presence of NaCl; type: functional
Method in brief: (§5)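 MIC in LB medium with added 150 mM NaCl, 1 mM MgCl₂ or 2.5 mM CaCl₂. Inoculum of 2 × 10⁶ CFU/mL with peptide. Otherwise as the broth microdilution MIC assay; MIC is the lowest concentration giving 100% growth inhibition.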

Pseudomonas aeruginosa [9] = test: Potency index, ratio of melittin MIC100 to compound MIC100 for Pseudomonas aeruginosa KCTC 1637; type: functional
Pseudomonas aeruginosa [10] = test: Potency index, ratio of LL-37 MIC100 to compound MIC100 for Pseudomonas aeruginosa KCTC 1637; type: functional
[11] = Therapeutic index, ratio of MHC for sheep RBC to geometric mean of MICs for four bacterial strains
Escherichia coli [12] = test: Antimicrobial activity against Escherichia coli KCTC 1682 in presence of CaCl2; type: functional; method in brief: as §5
Escherichia coli [13] = test: Induction of outer membrane permeabilization in Escherichia coli KCTC 1682 assessed as NPN uptake by spectrofluorophotometric analysis; type: functional
Method in brief: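 E. coli KCTC 1682 at OD600 0.05 in 5 mM HEPES pH 7.2 with 5 mM KCN; NPN 10 µM final, background fluorescence recorded (ex 350, em 420 nm). Peptide aliquots at various concentrations added and fluorescence followed over time until no further rise.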

[14] = system: Staphylococcus epidermidis; test: Antimicrobial activity against Staphylococcus epidermidis KCTC 1917 incubated for 18 to 20 hrs by broth microdilution assay; type: functional; details: read-out: MIC100
Method in brief: (§6)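 Broth microdilution in 1% peptone. Inoculum was 2 × 10⁶ CFU/mL mixed 1:1 with serial 2-fold peptide dilutions and incubated 18–20 h at 37 °C. Growth was read as absorbance at 600 nm; MIC is the lowest peptide concentration giving 100% growth inhibition.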

Pseudomonas aeruginosa [15] = test: Antibacterial activity against multidrug-resistant Pseudomonas aeruginosa CCARM 2095 after 18 to 20 hrs by broth microdilution assay; type: functional; details: read-out: MIC100; method in brief: as §3
Enterococcus faecium [16] = test: Potency index, ratio of melittin MIC100 to compound MIC100 for vancomycin-resistant Enterococcus faecium ATCC 51559; type: functional
Staphylococcus aureus [17] = test: Potency index, ratio of melittin MIC100 to compound MIC100 for methicillin resistant Staphylococcus aureus CCARM 3089; type: functional
Staphylococcus aureus [18] = test: Antimicrobial activity against Staphylococcus aureus KCTC 1621 in presence of CaCl2; type: functional; method in brief: as §1
RAW264.7 [19] = test: Antiinflammatory activity in mouse RAW264.7 cells assessed as inhibition of LPS-induced TNFalpha mRNA expression at 16 ug/mL after 3 hrs by RT-PCR method; type: functional, cell-based; method in brief: as §4
Enterococcus faecium [20] = test: Antibacterial activity against vancomycin-resistant Enterococcus faecium ATCC 51559 after 18 to 20 hrs by broth microdilution assay; type: functional; details: read-out: MIC100; method in brief: as §3
[21] = Therapeutic index, ratio of MHC for sheep RBC to MIC for Staphylococcus epidermidis KCTC 1917
Staphylococcus aureus [22] = test: Antibacterial activity against methicillin resistant Staphylococcus aureus CCARM 3090 after 18 to 20 hrs by broth microdilution assay; type: functional; details: read-out: MIC100; method in brief: as §3
Pseudomonas aeruginosa [23] = test: Antibacterial activity against multidrug-resistant Pseudomonas aeruginosa CCARM 2109 after 18 to 20 hrs by broth microdilution assay; type: functional; details: read-out: MIC100; method in brief: as §3
RAW264.7 [24] = test: Antiinflammatory activity in mouse RAW264.7 cells assessed as inhibition of LPS-induced TNF-alpha production at 32 ug/mL preincubated with cells followed by LPS addition measured after 6 hrs by ELISA; type: functional
Method in brief: (§7)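 RAW264.7 cells seeded at 5 × 10⁴ cells/well, left overnight, then given peptide at 37 °C. Unbound peptide was washed off with PBS (five washes) before LPS (20 ng/mL) was added for 6 h at 37 °C. TNF-α in the samples was measured by mouse ELISA. Mean ± SEM of technical triplicates, one-way ANOVA with Bonferroni post-test.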

Escherichia coli [25] = test: Antimicrobial activity against Escherichia coli KCTC 1682 assessed as disruption of bacterial cell membrane at 2 times MIC after 1 hr by transmission electron microscopy; type: functional; method in brief: as §2
Staphylococcus aureus [26] = test: Antimicrobial activity against Staphylococcus aureus KCTC 1621 incubated for 18 to 20 hrs by broth microdilution assay; type: functional; details: read-out: MIC100; method in brief: as §6
RAW264.7 [27] = test: Antiinflammatory activity in mouse RAW264.7 cells assessed as inhibition of LPS-induced TNF-alpha production preincubated with cells followed by LPS addition measured after 6 hrs by ELISA; type: functional, cell-based; method in brief: as §7

Q: With `N=C(N)NCCC[C@H](NC(=O)c1nn(CCc2cccc3ccccc23)cc1NC(=O)[C@H](CCCNC(=N)N)NC(=O)c1nn(CCc2cccc3ccccc23)cc1N)C(N)=O` as the compound, how does the MIC (Staphylococcus aureus [1]) read?
A: Its MIC is 4 µg/mL.

Q: And the Activity (Staphylococcus aureus [2])?
A: Its Activity is “Active”.

Q: What about the MIC (Staphylococcus aureus [3]) of the same compound?
A: The MIC was 4 µg/mL (≈ 4.67 µM).

Q: What about the inhibition (RAW264.7 [4]) of the same compound?
A: The inhibition was “Active”.

Q: What about the MIC (Staphylococcus aureus [5]) of the same compound?
A: Its MIC is 8 µg/mL.

Q: And the Activity (Staphylococcus aureus [6])?
A: Its Activity is “Active”.

Q: And the Activity (Staphylococcus aureus [7])?
A: The Activity was “Active”.

Q: And the MIC (Escherichia coli [8])?
A: The MIC was 32 µg/mL.

Q: What about the Ratio (Pseudomonas aeruginosa [9]) of the same compound?
A: The Ratio was 4.

Q: And the Ratio (Pseudomonas aeruginosa [10])?
A: Its Ratio is 8.

Q: What about the TI [11] of the same compound?
A: Its TI is 53.9.

Q: What about the MIC (Escherichia coli [12]) of the same compound?
A: The MIC was 32 µg/mL.

Q: What about the Activity (Escherichia coli [13]) of the same compound?
A: Its Activity is “Dose-dependent effect”.

Q: What about the MIC [14] of the same compound?
A: Its MIC is 32 µg/mL (≈ 37.4 µM).

Q: What about the MIC (Pseudomonas aeruginosa [15]) of the same compound?
A: Its MIC is 8 µg/mL (≈ 9.35 µM).

Q: What about the Ratio (Enterococcus faecium [16]) of the same compound?
A: Its Ratio is 2.

Q: What about the Ratio (Staphylococcus aureus [17]) of the same compound?
A: The Ratio was 2 - 4.

Q: And the MIC (Staphylococcus aureus [18])?
A: The MIC was 8 µg/mL.

Q: What about the inhibition (RAW264.7 [19]) of the same compound?
A: Its inhibition is “Active”.

Q: What about the MIC (Enterococcus faecium [20]) of the same compound?
A: Its MIC is 8 µg/mL (≈ 9.35 µM).

Q: And the TI [21]?
A: The TI was 53.9.

Q: What about the MIC (Staphylococcus aureus [22]) of the same compound?
A: Its MIC is 8 µg/mL (≈ 9.35 µM).

Q: What about the MIC (Pseudomonas aeruginosa [23]) of the same compound?
A: The MIC was 8 µg/mL (≈ 9.35 µM).

Q: What about the inhibition at 32 µg/mL (RAW264.7 [24]) of the same compound?
A: The inhibition at 32 µg/mL was greater than 50%.

Q: What about the Activity (Escherichia coli [25]) of the same compound?
A: The Activity was “Active”.

Q: And the MIC (Staphylococcus aureus [26])?
A: Its MIC is 4 µg/mL (≈ 4.67 µM).

Q: What about the inhibition (RAW264.7 [27]) of the same compound?
A: Its inhibition is “Dose-dependent effect”.
